Results on 31 compounds are retold here after PubChem BioAssay AID540305 (Sanford-Burnham Center for Chemical Genomics, 2011).

The source made the active and inactive calls.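 The calls were made as follows: active = mean EC50 at or below 20 µM; inactive = the rest.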 Bounds are passed on as bounds.

This test has as its target CHO-XBP1 luciferase reporter, IRE1-XBP1 activation, luminescence. Briefly: IRE1-XBP1 adaptive UPR arm activators, SAR follow-up, counter-screen for UPR apoptotic arm activator project, CHO-XBP1 cells, luminescence (AID 540305). Put shortly: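 System: CHO-XBP1 cells stably carrying IRE1-XBP1 luciferase reporter / Buffer or medium: F12 medium with 10% fetal bovine serum / Incubation: overnight plating, 6 h compound treatment at 37 °C / Measured by: luciferase luminescence using Steady-Glo reagent / Control set: tunicamycin 10 µg/mL as positive control, DMSO alone as negative control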

In the case of `O=C(Nc1ccc(S(=O)(=O)N2CCOCC2)cc1)c1ccc([N+](=O)[O-])o1`, the EC50 (usually the midpoint of the concentration-response curve) was > 80 µM (inactive). The same measure for `O=C(Nc1nc2ccc(F)cc2s1)c1ccccn1`: > 80 µM (inactive); for `O=C(Nc1cccc(S(=O)(=O)N2CCOCC2)c1)c1ccco1`: > 80 µM (inactive). The same measure for `O=C(Nc1ccc(S(=O)(=O)N2CCCC2)cc1)c1ccc([N+](=O)[O-])o1`: > 80 µM (inactive). On to `O=C(Nc1ccc(S(=O)(=O)N2CCOCC2)cc1)c1ccccc1`, for which the EC50 is > 80 µM (inactive). For `CC1(C)CCN(S(=O)(=O)c2ccc(NC(=O)c3ccc([N+](=O)[O-])o3)cc2)CC1`, the EC50 is > 80 µM (inactive). The same measure for `O=C(Nc1ccc(S(=O)(=O)N2CCOCC2)cc1)c1cccs1`: > 80 µM (inactive).

`CC1CN(S(=O)(=O)c2ccc(NC(=O)c3ccco3)cc2)CC(C)O1` (stereo unspecified): the EC50 was > 80 µM (inactive).

Regarding `O=C(Nc1ccc(S(=O)(=O)N2CCOCC2)cc1)c1ccc([N+](=O)[O-])cc1`, the EC50 was > 80 µM (inactive). Take `O=C(Nc1ccc(S(=O)(=O)C2CCCCC2)cc1)c1ccc([N+](=O)[O-])o1`: the EC50 is > 80 µM (inactive).

`O=C(Nc1ccc(S(=O)(=O)N2CCC(O)CC2)cc1)c1ccc([N+](=O)[O-])o1`: the EC50 was > 80 µM (inactive). The same measure for `Cc1cc(C)c2nc(NC(=O)c3ccccn3)sc2c1`: > 80 µM (inactive); for `O=C(Nc1nc2c(F)cc(F)cc2s1)c1ccccc1`: > 80 µM (inactive); for `O=C(Nc1nc2c(F)cc(F)cc2s1)c1ccncc1`: > 80 µM (inactive). The same measure for `O=C(Nc1ccc(S(=O)(=O)N2CCOCC2)cc1)c1ccco1`: > 80 µM (inactive); for `O=C(Nc1nc2c(F)cc(F)cc2s1)c1ccccn1`: > 80 µM (inactive); for `O=C(Nc1nc2c(Cl)cc(Cl)cc2s1)c1ccccn1`: > 80 µM (inactive). In the case of `O=C(Nc1nc2ccccc2s1)c1ccncc1`, the EC50 was > 80 µM (inactive). Regarding `O=C(Nc1ccc(S(=O)(=O)N2CCOCC2)cc1)c1ccc([N+](=O)[O-])s1`, the EC50 was > 80 µM (inactive). As to `Fc1cc(F)c2nc(NCc3ccccn3)sc2c1`, the EC50 was > 80 µM (inactive). The same measure for `O=C(Nc1nc2c(F)cccc2s1)c1ccccn1`: > 80 µM (inactive).

Turning to `O=C(Nc1nc2ccccc2s1)c1cccnc1`, the EC50 was > 80 µM (inactive).

For the compound `O=C(Nc1ccc(S(=O)(=O)N2CCCCC2)cc1)c1ccc([N+](=O)[O-])o1`, the EC50 is > 80 µM (inactive). Take `CC1CCN(S(=O)(=O)c2ccc(NC(=O)c3ccc([N+](=O)[O-])o3)cc2)CC1`: the EC50 is > 80 µM (inactive). `O=C(Nc1ccc(C(=O)N2CCOCC2)cc1)c1ccco1`: the EC50 was > 80 µM (inactive). The same measure for `O=C(Nc1ccc(S(=O)(=O)N2CCNCC2)cc1)c1ccc([N+](=O)[O-])o1`: > 80 µM (inactive); for `O=C(Nc1ccc(S(=O)(=O)N2CCOCC2)cc1)c1ccc(Br)o1`: > 80 µM (inactive); for `O=C(Nc1nc2c(F)cc(F)cc2s1)c1cccnc1`: > 80 µM (inactive). The same measure for `O=C(Nc1nc2ccccc2s1)c1ccccn1`: > 80 µM (inactive).

For the compound `Cc1ccc(C(=O)Nc2ccc(S(=O)(=O)N3CCOCC3)cc2)o1`, the EC50 is > 80 µM (inactive).

As for `O=C(Nc1ccc(S(=O)(=O)c2ccccc2)cc1)c1ccc([N+](=O)[O-])o1`, the EC50 is > 80 µM (inactive).
